Data: ChEMBL document CHEMBL1629684, “Effects of ravuconazole treatment on parasite load and immune response in dogs experimentally infected with Trypanosoma cruzi” (Antimicrob Agents Chemother, 2010)
Activity calls are given as the source filed them.

Columns and labels:
Trypanosoma cruzi [1] = test: Antimicrobial activity against Trypanosoma cruzi Berenice-78 infected in mongrel dog assessed as parasite level in blood of dog at 7 mg/kg, po BID started 12 to 22 days postinfection measured after 30 days by PCR analysis; assay type: functional
How it was run: (§1)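 Blood PCR for T. cruzi on treated dogs (n = 5 per group) at 1 and 6 months posttreatment. Each reaction took 2 μl blood DNA template in Tris-HCl pH 9.0, 75 mM KCl, 3.5 mM MgCl2 and 0.2 mM dNTPs. Cycling was 95°C 5 min, then 2 cycles annealing at 30°C, 33 cycles at 40°C, and 72°C 5 min. Products were run on 6% polyacrylamide and silver stained. Reported as rate of positive animals.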

[2] = Half life in human; assay type: ADME, organism-based; settings: in vivo
Canis familiaris [3] = test: Immunostimulatory activity in mongrel dog infected with Trypanosoma cruzi Y assessed as production of antibody IgG2 at 12 mg/kg, po BID for 90 days measured up to 30 days by ELISA; assay type: functional, organism-based; parameters: dose 12 mg/kg; settings: Canis lupus familiaris
How it was run: (§2)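 Serum was taken before inoculation and then monthly until 6 months posttreatment, and stored at −80°C. ELISA plates were coated with alkaline extract of Y-strain parasites grown to exponential phase in LIT medium. Bound total IgG or IgG2 was detected with peroxidase-labeled anti-dog conjugates and read at 490 nm. Cutoff was the mean absorbance of 10 uninfected dogs plus 2 SD.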

Canis familiaris [4] = test: Immunostimulatory activity in mongrel dog infected with Trypanosoma cruzi Berenice-78 assessed as reduction in INFgamma production in right atrium at 7 mg/kg, po BID after 180 days by semiquantitative RT-PCR; assay type: functional, organism-based; parameters: dose 7 mg/kg; settings: Canis lupus familiaris, Cardiac atrium
How it was run: (§3)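 Dogs were euthanized 6 months after the end of treatment. RNA was extracted from the right atrium with acid guanidinium thiocyanate-phenol-chloroform. One microgram was DNase treated and reverse transcribed with oligo(dT) for 1 h at 42°C. IFN-γ or IL-10 cDNA was amplified with 1.5 mM MgCl2: 94°C 5 min, n cycles of 94/57/72°C, final extension 72°C 6 min. Expression was scored semiquantitatively against infected untreated and noninfected dogs.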

Trypanosoma cruzi [5] = test: Antitrypanosomal activity against Trypanosoma cruzi Berenice-78 infected in mongrel dog assessed as reduction in parasite-induced intrafascicular collagen deposition in right atrium at 12 mg/kg, po BID after 180 days […]; assay type: functional, organism-based; parameters: dose 12 mg/kg; settings: Cardiac atrium
Canis familiaris [6] = test: Toxicity in mongrel dog infected with Trypanosoma cruzi Y assessed as weight loss at 12 mg/kg, po BID for 90 days started 12 to 22 days postinfection measured after 6 months; assay type: organism-based, Canis lupus familiaris; parameters: dose 12 mg/kg, route oral; settings: in vivo, 4383 h
How it was run: (§4)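 Body weight gain, in kg, was recorded for infected dogs 1 day and 6 months after the end of oral b.i.d. treatment. Treated animals were compared with infected untreated and noninfected control groups.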

Trypanosoma cruzi [7] = test: Antitrypanosomal activity against Trypanosoma cruzi Berenice-78 infected in mongrel dog assessed as reduction in parasite-induced intrafascicular collagen deposition in right atrium at 7 mg/kg, po BID after 180 days […]; assay type: functional, organism-based; parameters: dose 7 mg/kg; settings: Cardiac atrium
Canis familiaris [8] = test: Toxicity in mongrel dog infected with Trypanosoma cruzi Berenice-78 assessed as weight loss at 7 mg/kg, po BID for 90 days started 12 to 22 days postinfection measured after 6 months; assay type: organism-based, Canis lupus familiaris; parameters: dose 7 mg/kg, route oral; settings: in vivo, 4383 h; how it was run: as §4
Trypanosoma cruzi [9] = test: Antimicrobial activity against Trypanosoma cruzi Y infected in mongrel dog assessed as parasite level in blood of dog at 12 mg/kg, po BID started 12 to 22 days postinfection measured after 30 days by PCR analysis; assay type: functional; how it was run: as §1
Canis familiaris [10] = test: Immunostimulatory activity in mongrel dog infected with Trypanosoma cruzi Berenice-78 assessed as reduction in IL10 production in right atrium at 12 mg/kg, po BID after 180 days by semiquantitative RT-PCR; assay type: functional, organism-based; parameters: dose 12 mg/kg; settings: Canis lupus familiaris, Cardiac atrium; how it was run: as §3
Canis familiaris [11] = test: Immunostimulatory activity in mongrel dog infected with Trypanosoma cruzi Berenice-78 assessed as reduction in INFgamma production in right atrium at 12 mg/kg, po BID after 180 days by semiquantitative RT-PCR; assay type: functional, organism-based; parameters: dose 12 mg/kg; settings: Canis lupus familiaris, Cardiac atrium; how it was run: as §3
Trypanosoma cruzi [12] = test: Antimicrobial activity against Trypanosoma cruzi Berenice-78 infected in mongrel dog assessed as survival of dog at 7 mg/kg, po BID started 12 to 22 days postinfection measured after 1 day; assay type: functional
How it was run: (§5)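 Four-month-old mongrel dogs (five per group) received 2.0 × 10^3 Y or Berenice-78 bloodstream trypomastigotes/kg. Oral dosing began 12–22 days postinfection, when parasitemia was detected by fresh blood examination: 12 mg/kg q12h for 90 days, or 7 mg/kg q12h for 60 days. Ear-vein blood was checked from day 10. Mortality was expressed as the cumulative percentage of dead animals.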

[13] = Half life in mongrel dog; assay type: ADME, organism-based, Canis lupus familiaris; settings: in vivo
Trypanosoma cruzi [14] = test: Antimicrobial activity against Trypanosoma cruzi Y infected in mongrel dog assessed as suppression of microbial proliferation at 7 mg/kg, po BID started 12 to 22 days postinfection measured after 1 day; assay type: functional, organism-based; parameters: dose 7 mg/kg
How it was run: (§6)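 Mongrel dogs, 4 months old, dewormed and vaccinated, were inoculated with 2.0 × 10^3 bloodstream trypomastigotes/kg. Oral b.i.d. (q12h) dosing began 12 to 22 days postinfection, once parasitemia appeared. Dosing ran 90 days at 12 mg/kg and 60 days at 7 mg/kg, with 5 dogs per group. Parasitemia was read by fresh-blood examination of marginal ear vein blood from day 10 of infection until parasites were undetectable.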

Canis familiaris [15] = test: Immunostimulatory activity in mongrel dog infected with Trypanosoma cruzi Berenice-78 assessed as production of antibody IgG2 at 12 mg/kg, po BID for 90 days measured up to 30 days by ELISA; assay type: functional, organism-based; parameters: dose 12 mg/kg; settings: Canis lupus familiaris; how it was run: as §2
Trypanosoma cruzi [16] = test: Antimicrobial activity against Trypanosoma cruzi Berenice-78 infected in mongrel dog assessed as suppression of microbial proliferation at 12 mg/kg, po BID started 12 to 22 days postinfection measured after 1 day; assay type: functional, organism-based; parameters: dose 12 mg/kg; how it was run: as §6
Trypanosoma cruzi [17] = test: Antimicrobial activity against Trypanosoma cruzi Berenice-78 infected in mongrel dog assessed as suppression of microbial proliferation at 7 mg/kg, po BID started 12 to 22 days postinfection measured after 1 day; assay type: functional, organism-based; parameters: dose 7 mg/kg; how it was run: as §6
Trypanosoma cruzi [18] = test: Antimicrobial activity against Trypanosoma cruzi Berenice-78 infected in mongrel dog assessed as parasite level in blood of dog at 12 mg/kg, po BID started 12 to 22 days postinfection measured after 30 days by PCR analysis; assay type: functional
How it was run: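 Mongrel dogs (4 months old, five per group) were inoculated with 2.0 × 10^3 Berenice-78 bloodstream trypomastigotes/kg and dosed orally at 12 mg/kg q12h for 90 days, beginning 12–22 days postinfection once parasitemia appeared. Blood was sampled 1 month after treatment. PCR used 2 μl blood DNA, 35 cycles with annealing at 30°C then 40°C, and polyacrylamide gel with silver staining.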

Trypanosoma cruzi [19] = test: Antimicrobial activity against Trypanosoma cruzi Y infected in mongrel dog assessed as survival of dog at 7 mg/kg, po BID started 12 to 22 days postinfection measured after 1 day; assay type: functional; how it was run: as §5
Canis familiaris [20] = test: Immunostimulatory activity in mongrel dog infected with Trypanosoma cruzi Berenice-78 assessed as production of antibody IgG at 12 mg/kg, po BID for 90 days measured up to 30 days by ELISA; assay type: functional, organism-based; parameters: dose 12 mg/kg; settings: Canis lupus familiaris; how it was run: as §2
Canis familiaris [21] = test: Immunostimulatory activity in mongrel dog infected with Trypanosoma cruzi Berenice-78 assessed as reduction in IL10 production in right atrium at 7 mg/kg, po BID after 180 days by semiquantitative RT-PCR; assay type: functional, organism-based; parameters: dose 7 mg/kg; settings: Canis lupus familiaris, Cardiac atrium; how it was run: as §3
[22] = Half life in po dosed human; assay type: ADME, organism-based; settings: in vivo
Canis familiaris [23] = test: Toxicity in mongrel dog infected with Trypanosoma cruzi Y assessed as weight loss at 12 mg/kg, po BID for 90 days started 12 to 22 days postinfection measured after 1 day; assay type: organism-based, Canis lupus familiaris; parameters: dose 12 mg/kg, route oral; settings: in vivo, 24 h; how it was run: as §4

Question: Which Activity (Trypanosoma cruzi [1]) does the source give for C[C@@H](c1nc(-c2ccc(C#N)cc2)cs1)[C@](O)(Cn1cncn1)c1ccc(F)cc1F [RAVUCONAZOLE] here?
Answer: The Activity was 60%.

Question: What about the half-life [2] of the same compound?
Answer: Its half-life is 96 h.

Question: What about the Activity (Canis familiaris [3]) of the same compound?
Answer: The Activity was “Active”.

Question: What about the Activity (Canis familiaris [4]) of the same compound?
Answer: The Activity was “Active”.

Question: And the Activity (Trypanosoma cruzi [5])?
Answer: Its Activity is “Active”.

Question: And the Activity (Canis familiaris [6])?
Answer: Its Activity is “Non-toxic”.

Question: What about the Activity (Trypanosoma cruzi [7]) of the same compound?
Answer: Its Activity is “Active”.

Question: What about the Activity (Canis familiaris [8]) of the same compound?
Answer: Its Activity is “Non-toxic”.

Question: And the Activity (Trypanosoma cruzi [9])?
Answer: The Activity was 80%.

Question: What about the Activity (Canis familiaris [10]) of the same compound?
Answer: Its Activity is “Active”.

Question: And the Activity (Canis familiaris [11])?
Answer: Its Activity is “Active”.

Question: What about the Activity (Trypanosoma cruzi [12]) of the same compound?
Answer: The Activity was 100%.

Question: And the half-life [13]?
Answer: The half-life was 8.8 h.

Question: And the Activity (Trypanosoma cruzi [14])?
Answer: Its Activity is “Non-toxic”.

Question: What about the Activity (Canis familiaris [15]) of the same compound?
Answer: Its Activity is “Active”.

Question: What about the Activity (Trypanosoma cruzi [16]) of the same compound?
Answer: The Activity was “Non-toxic”.

Question: And the Activity (Trypanosoma cruzi [17])?
Answer: Its Activity is “Non-toxic”.

Question: And the Activity (Trypanosoma cruzi [18])?
Answer: The Activity was 100%.

Question: And the Activity (Trypanosoma cruzi [19])?
Answer: Its Activity is 100%.

Question: What about the Activity (Canis familiaris [20]) of the same compound?
Answer: The Activity was “Active”.

Question: What about the Activity (Canis familiaris [21]) of the same compound?
Answer: The Activity was “Active”.

Question: And the half-life [22]?
Answer: Its half-life is ≥ 120 h.

Question: And the Activity (Canis familiaris [23])?
Answer: The Activity was “Non-toxic”.
